Results reported in ChEMBL document CHEMBL4680120, “Novel anti-Alzheimer phenol-lipoyl hybrids: Synthesis, physico-chemical characterization, and biological evaluation” (Eur J Med Chem, 2020).
In brackets after ≈: the same amount, converted by molar mass. Activity calls are given as the source filed them. The calls are words filed in the database; no cut-off is given here.

What was measured:
[1] = Stability in simulated intestinal fluid at pH 6.8 assessed as relative difference measured after 30 mins in presence of pancreatin by HPLC analysis; assay type: ADME; details: simulated gi fluid, pH 6.8, 0.5 h
Method in brief: (§1)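 Incubation in simulated gastric fluid (pH 1.2, pepsin) or simulated intestinal fluid (pH 6.8, pancreatin). Aliquots deproteinized with ice-cold acetonitrile, centrifuged at 4°C and 12000 rpm for 10 min, filtered, analyzed by HPLC. RD% = (Ci − Cf)/Ci × 100. Stable if RD < 5%. Means of three experiments.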

[2] = Stability in simulated intestinal fluid at pH 6.8 assessed as relative difference measured after 60 mins in presence of pancreatin by HPLC analysis; assay type: ADME; details: simulated gi fluid, pH 6.8, 1 h; method in brief: as §1
[3] = Stability in simulated intestinal fluid at pH 6.8 assessed as relative difference measured after 15 mins in presence of pancreatin by HPLC analysis; assay type: ADME; details: simulated gi fluid, pH 6.8, 0.25 h; method in brief: as §1
SH-SY5Y [4] = test: Cytotoxicity against human SH-SY5Y cells assessed as reduction in cell viability at 1 to 250 mg/l measured after 48 hrs by MTT assay; assay type: cell-based; details: dose 1-250 mg/L
Method in brief: (§2)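 SH-SY5Y cells grown in DMEM/F12 with 10% FBS and differentiated with retinoic acid (10 μM), seeded at 1×10^4 per well and cultured 24 h. Cells were given hybrids at 1–250 mg/L with or without Aβ1-42 (20 μM) for 48 h. MTT (5 mg/mL) added for 4 h at 37°C, DMSO solubilization, read at 570/630 nm. LDH read at 450 nm. Five independent experiments.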

[5] = Stability in simulated intestinal fluid at pH 6.8 assessed as relative difference measured after 120 mins in presence of pancreatin by HPLC analysis; assay type: ADME; details: simulated gi fluid, pH 6.8, 2 h; method in brief: as §1
[6] = Stability in human plasma assessed as observed rate constant by HPLC analysis; assay type: ADME, cell-free
Method in brief: (§3)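 Compound stock added to human plasma pre-warmed to 37°C and diluted with 0.02 M phosphate buffer (pH 7.4) to 80% plasma. 100 μL samples taken over time, quenched with 200 μL cold acetonitrile, centrifuged, and supernatant analyzed by HPLC. t½ and kobs are means of three experiments.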

[7] = Solubility of compound in water by HPLC analysis; assay type: physicochemical
[8] = Stability in simulated gastric fluid at pH 1.2 assessed as relative difference measured after 30 mins in presence of pepsin by HPLC analysis; assay type: ADME; details: isolated protein, pH 1.2, 0.5 h; method in brief: as §1
[9] = Stability in simulated intestinal fluid at pH 6.8 assessed as relative difference measured after 180 mins in presence of pancreatin by HPLC analysis; assay type: ADME; details: simulated gi fluid, pH 6.8, 3 h; method in brief: as §1
[10] = Stability in simulated gastric fluid at pH 1.2 assessed as relative difference measured after 60 mins in presence of pepsin by HPLC analysis; assay type: ADME; details: isolated protein, pH 1.2, 1 h; method in brief: as §1
SH-SY5Y [11] = test: Neuroprotective activity against amyloid beta (1 to 42)-induced toxicity in human SH-SY5Y cells assessed as increase in cell viability at 1 to 250 mg/l measured after 48 hrs by LDH release assay; assay type: functional, cell-based; details: dose 1-250 mg/L; method in brief: as §2
[12] = Half life in human plasma by HPLC analysis; assay type: ADME, cell-free; method in brief: as §3
SH-SY5Y [13] = test: Neuroprotective activity against amyloid beta (1 to 42)-induced toxicity in human SH-SY5Y cells assessed as increase in cell viability at 1 to 250 mg/l measured after 48 hrs by MTT assay; assay type: functional, cell-based; details: dose 1-250 mg/L; method in brief: as §2
[14] = Stability in simulated gastric fluid at pH 1.2 assessed as relative difference measured after 15 mins in presence of pepsin by HPLC analysis; assay type: ADME; details: isolated protein, pH 1.2, 0.25 h; method in brief: as §1
Erythrocyte = test: Antioxidant activity in human RBC assessed as increase in total antioxidant capacity level up to 400 ug/ml measured after 72 hrs relative to control; assay type: functional; details: dose microg/ml <=400

Row | SMILES | fold change (FC) [1] [%] | fold change (FC) [2] [%] | fold change (FC) [3] [%] | Activity (SH-SY5Y [4]) | fold change (FC) [5] [%] | K [6] [h⁻¹] | solubility [7] [µg/mL] | fold change (FC) [8] [%] | fold change (FC) [9] [%] | fold change (FC) [10] [%] | Activity (SH-SY5Y [11]) | half-life [12] [h] | Activity (SH-SY5Y [13]) | fold change (FC) [14] [%] | Activity (Erythrocyte) [%]
1 | COc1cc(/C=C/C(=O)NCCNC(=O)CCCCC2CCSS2)ccc1O (centres undefined) | 3.01 | 5.2 | 2.52 | Non-Toxic | 4.15 | 0.012 | 23 (≈ 54.2 µM) | 1.28 | 4.8 | 3.45 | Active | 57.4 | Active | 0.25 | 
2 | O=C(CCCCC1CCSS1)NCCOC(=O)Cc1ccc(O)c(O)c1 (centres undefined) | 35.4 | 54.62 | 2.5 | Non-Toxic | 70.45 | 0.613 | 736 (≈ 1840 µM) | 46.72 | 100 | 67.34 | Active | 1.13 | Active | 12.34 | 
3 | O=C1O[C@H]([C@@H](O)CO)C(O)=C1O [ASCORBIC ACID] |  |  |  |  |  |  |  |  |  |  |  |  |  |  | 10.7
4 | O=C(CCCCC1CCSS1)NCCCCNC(=O)Cc1ccc(O)c(O)c1 (centres undefined) | 20.44 | 42.7 | 1.5 | Non-Toxic | 63 | 0.479 | 81 (≈ 190 µM) | 37.63 | 88.91 | 57.89 | Active | 1.49 | Active | 10.37 | 
5 | COc1ccc(/C=C/C(=O)NCCCCNC(=O)CCCCC2CCSS2)cc1OC (centres undefined) | 3.64 | 11.79 | 3 | Non-Toxic | 22.21 | 0.019 |  | 8.23 | 34.75 | 22.16 | Active | 36.4 | Active | 4.67 | 
6 | O=C(CCCCC1CCSS1)NCCNC(=O)Cc1ccc(O)c(O)c1 (centres undefined) | 2.17 | 4.02 | 1.89 | Non-Toxic | 3.78 | 0.031 | 2690 (≈ 6740 µM) | 0.99 | 4.32 | 2.74 | Active | 23.1 | Active | 0.63 | 
7 | O=C(CCCCC1CCSS1)NCCOCCOC(=O)Cc1ccc(O)c(O)c1 (centres undefined) | 45.89 | 60.78 | 3.87 | Non-Toxic | 89.78 | 0.32 | 2480 (≈ 5600 µM) | 63.52 | 100 | 78.9 | Active | 2.16 | Active | 45.21 | 
